These results are taken from PubChem BioAssay AID871 (The Scripps Research Institute Molecular Screening Center, 2007).

The whole screen tested about 190,000 compounds, of which about 1,800 (0.95%) were called active. The entries come from a sample that favours actives as a whole. A number with no mark means an inactive call.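 How the source made its calls: active means activation above the screen-wide mean of compound activation plus 3 SD (cut at about 130% in these data); inactive means the rest.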

The assay is described as follows: enhancers of STAT3 transcriptional signaling – U3A cells, luciferase, luminescence, MLSCN library, primary screen (AID 871).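 Further: 0% = background luminescence of wells with medium and substrate only.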 The following applies: IL-6 STAT3-luciferase reporter, at 5.6 µM, stronger effect = higher value, 100% = signal with IL-6 EC80 alone. The method in brief:
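Material: human STAT1-deficient U3A cells with stable STAT3-luciferase reporter / Probe or stimulus: IL-6 stimulus at 33 ng/mL final / Schedule: 1 h compound pre-exposure, 6 h IL-6 stimulation, 37 °C / Technique: luminescence / Read-out basis: percent of IL-6-only median luminescence / Control set: IL-6-only high control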
For the compound `COc1ccc(CC(=O)N[C@@H](CCSC)c2nc3ccccc3[nH]2)cc1`, the activation (% of control) was 96.5%.

In the case of `COc1ccc(C=Nc2cccc3ncccc23)cc1`, the activation (% of control) was 109%.

With `Fc1cc(F)c2nc(Nc3nc4c(F)cccc4s3)sc2c1`, the activation (% of control) is 129%.

Take `COc1cc2c(cc1OC)CN(C(=O)c1ccc(S(=O)(=O)N3CCCCCC3)cc1)CC2`: the activation (% of control) is 92.7%.

With `CCOc1cc(NC(=S)NCCCN(C)C)c(OCC)cc1NC(=O)C1CC1`, the activation (% of control) is 99.1%.

In the case of `O=[N+]([O-])c1ccc(N2CCN(S(=O)(=O)c3ccc4ccccc4c3)CC2)cc1NCc1ccco1`, the activation (% of control) is 154% (active).

For the compound `O=C(CN1CCCC1)N1CCN(c2ccccc2)CC1`, the activation (% of control) was 104%.

Regarding `CCCN(CCC)c1c([N+](=O)[O-])c(=O)oc2ccccc12`, the activation (% of control) is 96.6%.

As for `CCOC(=O)N1CCN(Cc2nc3ccc([N+](=O)[O-])cc3c(=O)n2-c2cccc(OC)c2)CC1`, the activation (% of control) was 83.3%.

With `Nc1ccc(OCC(O)C[n+]2ccc(CCS(=O)(=O)[O-])cc2)cc1` (stereo unspecified), the activation (% of control) was 101%.

As for `COc1ccc(COC(=O)N/N=C(\C)CC(=O)Nc2ccc(Cl)cc2)cc1`, the activation (% of control) is 101%.

For `COc1ccccc1C1C2=C(COC2=O)Nc2cc3c(cc21)OCO3` (stereo unspecified), the activation (% of control) is 144% (active).

As for `COc1ccc(C(=O)NC(Cc2ccc(OC(=O)c3ccc(OC)cc3)cc2)C(=O)O)cc1` (stereo unspecified), the activation (% of control) is 100%.

Take `NS(=O)(=O)c1ccc(NC(=O)COC(=O)CCc2c[nH]c3ccccc23)cc1`: the activation (% of control) was 108%.

Take `Cc1ccc(O)c(CNc2nc3ccccc3n2C)c1`: the activation (% of control) is 102%.

Regarding `Cc1ccc(-c2csc(NNC(=O)c3ccccc3)n2)cc1`, the activation (% of control) was 101%.

On to `O=C(CSc1nnc(-c2c[nH]c3ccccc23)o1)c1ccccc1`, for which the activation (% of control) was 106%.

With `O=C(C1CCN(C2CCN(Cc3cccc4c3OCO4)CC2)CC1)N1CCOCC1`, the activation (% of control) is 108%.

As to `c1ccc2[nH]c(-c3nc4ccccc4[nH]3)nc2c1`, the activation (% of control) was 63.1%.

Consider `Cc1ccc(C2=NN(C)c3nc4ccccc4n3C2)cc1`, for which the activation (% of control) is 170% (active).

For `COC(=O)c1[nH]c2cccc(C)c2c1NC(=O)CN1CCCc2ccccc21`, the activation (% of control) is 140% (active).

Consider `Cc1nn(Cc2ccc(Cl)c(Cl)c2)c(C)c1NC(=O)c1cc(C2CC2)on1`, for which the activation (% of control) is 92.8%.

As for `CCCCCCCC1(C)NC(=O)N(CC(=O)Nc2cc(C)on2)C1=O` (stereo unspecified), the activation (% of control) was 93.7%.

For `O=C(CSc1ccccn1)Nc1nc2c(ccc3ccccc32)s1`, the activation (% of control) is 103%.

As to `O=C(Cc1ccccc1Cl)N1CCN(c2ccccn2)CC1`, the activation (% of control) is 100%.

For the compound `Cc1csc(CN(C)C(=O)CC2C(=O)NCCN2CC(C)(C)C)n1` (stereo unspecified), the activation (% of control) was 96.6%.
